This is an account of results in ChEMBL document CHEMBL1145475, “Expression and purification of an active form of the Mycobacterium leprae DNA gyrase and its inhibition by quinolones” (Antimicrob Agents Chemother, 2007).

Activity calls are given as the source filed them. No cut-off for these calls is given here.

As a reminder, the IC50 is the concentration that gives 50% inhibition.

Experiment [1] deals with Mycobacterium leprae. Briefly: Inhibition of Mycobacterium leprae recombinant DNA gyrase expressed in Escherichia coli assessed as inhibition of pBR322 DNA supercoiling. Put shortly:
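His-tagged M. leprae GyrA and GyrB were expressed separately in E. coli, purified by nickel chelate chromatography, and reconstituted (1 U gyrase). Substrate was 0.4 μg relaxed pBR322 in 40 mM Tris-HCl pH 7.5, 25 mM KCl, 20 mM Mg acetate, 2 mM spermidine, 4 mM DTT, tRNA, BSA, and 3 mM ATP, run 1 h at 30°C.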

Experiment [2] concerns Mycobacterium leprae. As to the kind of experiment: Antibacterial activity in Mycobacterium leprae infected mouse foot-pad model assessed as parasite killing at >150 mg/kg/day after 9 months. Format: functional.
The test system of experiment [3] is Mycobacterium leprae. As to the kind of experiment: Antibacterial activity against Mycobacterium leprae at 5 ug/mL after 11 to 18 days. In kind it is functional.
The subject of experiment [4] is Mycobacterium leprae. Briefly: Effect on Mycobacterium leprae recombinant DNA gyrase expressed in Escherichia coli assessed as enhancement of supercoiled pBR322 DNA cleavage.
For experiment [5], the system named is Mycobacterium leprae. As to the kind of experiment: Antibacterial activity in Mycobacterium leprae infected mouse foot-pad model assessed as parasite killing at 150 mg/kg/day after 9 months. In kind it is functional.
For experiment [6], the system named is Mycobacterium leprae. Briefly: Antibacterial activity in Mycobacterium leprae infected mouse foot-pad model assessed as parasite killing at >300 mg/kg/day after 9 months. In kind it is functional.
For experiment [7], the system named is Mycobacterium leprae. As to the kind of experiment: Antibacterial activity in Mycobacterium leprae infected mouse foot-pad model assessed as parasite killing at 25 mg/kg/day after 9 months. Format: functional.
The test system of experiment [8] is Mycobacterium leprae. As to the kind of experiment: Antibacterial activity in Mycobacterium leprae infected mouse foot-pad model assessed as parasite killing at 15 mg/kg/day after 9 months. In kind it is functional.
In experiment [9] the test system is Mycobacterium leprae. As to the kind of experiment: Antibacterial activity in Mycobacterium leprae infected mouse foot-pad model assessed as parasite killing at 50 mg/kg/day after 9 months. In kind it is functional.

Regarding `O=C(O)c1cn(C2CC2)c2cc(N3CCNCC3)c(F)cc2c1=O` [CIPROFLOXACIN], the IC50 in the experiment on Mycobacterium leprae [1] turned out to be 3.5 µg/mL. Further, the Activity with Mycobacterium leprae [2] is given as above 99%; in the experiment on Mycobacterium leprae [3], 32.
Take `NC1CCN(c2c(F)cc3c(=O)c(C(=O)O)cn(C4CC4)c3c2Cl)C1` (stereo not drawn) [CLINAFLOXACIN]: the IC50 in the experiment on Mycobacterium leprae [1] was 3 µg/mL. Moreover, in the experiment with Mycobacterium leprae [4], the CC25 worked out at 0.6 µg/mL.
Turning to `C[C@H]1NCc2cc(-c3ccc4c(=O)c(C(=O)O)cn(C5CC5)c4c3OC(F)F)ccc21` [GARENOXACIN], the IC50 in the experiment with Mycobacterium leprae [1] came to 3.5 µg/mL. The CC25 in the experiment on Mycobacterium leprae [4] is 3 µg/mL.
The matching figures for `COc1c(N2CCNC(C)C2)c(F)cc2c(=O)c(C(=O)O)cn(C3CC3)c12` (stereo not drawn) [GATIFLOXACIN]: 2 µg/mL and 1 µg/mL.
Turning to `C[C@H]1COc2c(N3CCN(C)CC3)c(F)cc3c(=O)c(C(=O)O)cn1c23.C[C@H]1COc2c(N3CCN(C)CC3)c(F)cc3c(=O)c(C(=O)O)cn1c23.O` [LEVOFLOXACIN], the IC50 with Mycobacterium leprae [1] amounted to 7 µg/mL. Besides, the CC25 in the experiment on Mycobacterium leprae [4] is 3 µg/mL.
For `COc1c(N2C[C@@H]3CCCN[C@@H]3C2)c(F)cc2c(=O)c(C(=O)O)cn(C3CC3)c12` [MOXIFLOXACIN], the Activity in the experiment on Mycobacterium leprae [5] is above 99%.
In the case of `CCn1cc(C(=O)O)c(=O)c2ccc(C)nc21` [NALIDIXIC ACID], the IC50 in the experiment on Mycobacterium leprae [1] turned out to be 300 µg/mL. The outcome in the experiment on Mycobacterium leprae [4] was inactive.
As to `CC1COc2c(N3CCN(C)CC3)c(F)cc3c(=O)c(C(=O)O)cn1c23` (stereo not drawn) [OFLOXACIN], the IC50 in the experiment with Mycobacterium leprae [1] is 10 µg/mL. Also, the CC25 with Mycobacterium leprae [4] came out at 10 µg/mL. Moreover, the Activity with Mycobacterium leprae [3] is on record as 20; with Mycobacterium leprae [5], above 99%.
For the compound `CCn1cc(C(=O)O)c(=O)c2cc3c(cc21)OCO3` [OXOLINIC ACID], the IC50 in the experiment with Mycobacterium leprae [1] worked out at 170 µg/mL. Moreover, the result in the experiment with Mycobacterium leprae [4] was inactive.
As to `CCn1cc(C(=O)O)c(=O)c2cc(F)c(N3CCN(C)CC3)cc21` [PEFLOXACIN], the IC50 in the experiment with Mycobacterium leprae [1] came out at 23 µg/mL. Also, the Activity was above 99% in the experiment on Mycobacterium leprae [6] and 29 with Mycobacterium leprae [3].
Consider `N[C@@H]1CN(c2c(F)cc3c(=O)c(C(=O)O)cn([C@@H]4C[C@@H]4F)c3c2Cl)CC12CC2` [SITAFLOXACIN ANHYDROUS], for which, in the experiment on Mycobacterium leprae [1], the IC50 stood at 1 µg/mL. Also, the Activity in the experiment with Mycobacterium leprae [7] is reported as above 99%. Also, the CC25 with Mycobacterium leprae [4] came out at 0.5 µg/mL.
As to `C[C@@H]1CN(c2c(F)c(N)c3c(=O)c(C(=O)O)cn(C4CC4)c3c2F)C[C@H](C)N1` [SPARFLOXACIN], in the experiment on Mycobacterium leprae [8], the Activity was above 99%. Besides, the IC50 in the experiment on Mycobacterium leprae [1] was determined as 5 µg/mL. In addition, the CC25 in the experiment with Mycobacterium leprae [4] was determined as 1 µg/mL.
For the compound `CC1CN(c2cc3c(cc2F)c(=O)c(C(=O)O)cn3-c2ccc(F)cc2F)CCN1` (stereo not drawn) [TEMAFLOXACIN], the IC50 in the experiment on Mycobacterium leprae [1] stood at 26 µg/mL. Also, the results for the Activity in the experiment on Mycobacterium leprae [9] and in the experiment with Mycobacterium leprae [3] were above 99% and 29, respectively. Also, the CC25 in the experiment on Mycobacterium leprae [4] is 11 µg/mL.
